In ChEMBL document CHEMBL1165954, “Synthesis and in vitro antiprotozoal evaluation of substituted phenalenone analogues” (Bioorg Med Chem, 2010):
≈ marks a conversion by molar mass, not a printed value.

How the values were obtained:
[1] = tested on: Leishmania amazonensis; test: Antiprotozoal activity against promastigotes of Leishmania amazonensis MHOM/ BR/77/LTB0016 after 72 hrs by alamar blue assay; assay type: functional, organism-based; details: MHOM/ BR/77/LTB0016, 72 h
Procedure, shortened: (§1)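 Log-phase promastigotes at 10^6/well in phenol-red-free RPMI 1640. Serum was heat-inactivated FBS at 20% for L. donovani and 10% for L. amazonensis. Cells were exposed to compound serial dilutions with 10% Alamar Blue at 26 °C for 72 h and read at 570 nm with a 630 nm reference. IC50 was taken by linear regression with 95% confidence limits. Three experiments were run in duplicate and analysed by paired two-tailed t-test.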

[2] = tested on: Leishmania donovani; test: Antiprotozoal activity against promastigotes of Leishmania donovani MHOM/IN/90/GE1F8R after 72 hrs by alamar blue assay; assay type: functional, organism-based; procedure, shortened: as §1
[3] = tested on: Trypanosoma cruzi; test: Antiprotozoal activity against epimastigotes of Trypanosoma cruzi Y by alamar blue assay; assay type: functional, organism-based
Procedure, shortened: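 Y-strain epimastigotes grown at 28 °C in LIT medium with 10% (v/v) heat-inactivated FBS. Growth inhibition was measured by the same Alamar Blue colorimetric method used for Leishmania promastigotes.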

[4] = Cytotoxicity against human MCF7 cells assessed as growth inhibition at 10 uM after 72 hrs by MTT assay; assay type: cell-based
Procedure, shortened: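 MCF-7 cells in DMEM with 10% FBS, plated at 10,000 cells/well. After 72 h, MTT was added at 0.5 mg/mL final for 3 h at 37 °C. Formazan was dissolved in SDS–HCl (20% SDS, 0.02 M HCl) and absorbance read at 570 nm.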

SMILES | IC50 [3] | IC50 [1] | IC50 [2] | inhibition at 72 h, 10 µM [4]
O=C1C=Cc2cccc3ccc(-c4ccco4)c1c23 | > 100 µg/mL | 8.39 µg/mL (≈ 34.1 µM) | > 100 µg/mL | 14%
O=C1C(O)=Cc2cccc3ccc(-c4ccc(O)cc4)c1c23 | > 100 µg/mL | > 100 µg/mL | > 100 µg/mL | 23%
O=C1C=Cc2cccc3cccc1c23 [PERINAPHTHENONE] | 2.62 µg/mL (≈ 14.5 µM) | 27.3 µg/mL (≈ 151 µM) | 65.1 µg/mL (≈ 361 µM) | 0%
COC1=Cc2cccc3ccc(-c4ccccc4)c(c23)C1=O | 48.3 µg/mL (≈ 169 µM) | 9.04 µg/mL (≈ 31.6 µM) | 29.9 µg/mL (≈ 104 µM) | 14%
O=C1C(O)=Cc2cccc3ccc(-c4ccccc4)c1c23 | > 100 µg/mL | > 100 µg/mL | > 100 µg/mL | 22%
Oc1ccc2cccc3c2c1C(c1ccco1)C=C3 (configuration not stated) | > 100 µg/mL | > 100 µg/mL | > 100 µg/mL | –
COC1c2cccc3ccc(-c4ccccc4)c(c23)C(=O)C1O (configuration not stated) | > 100 µg/mL | > 100 µg/mL | > 100 µg/mL | 17%
COc1ccc(-c2ccc3cccc4c3c2C(=O)C=C4)cc1 | > 100 µg/mL | 0.83 µg/mL (≈ 2.9 µM) | > 100 µg/mL | 13%
O=C1C=Cc2cccc3ccc(-c4ccccc4)c1c23 | > 100 µg/mL | > 100 µg/mL | > 100 µg/mL | 5%

Further lines, with some results ahead:

IC50 [3] | SMILES | IC50 [1] | IC50 [2] | inhibition at 72 h, 10 µM [4]
> 100 µg/mL | COc1ccc(-c2ccc3cccc4c3c2C(=O)C(O)=C4)cc1 | > 100 µg/mL | > 100 µg/mL | 19%
> 100 µg/mL | O=C1C=Cc2cccc3ccc(-c4cccs4)c1c23 | 14.5 µg/mL (≈ 55.3 µM) | > 100 µg/mL | 4%
> 100 µg/mL | OC1(c2ccccn2)C=Cc2cccc3ccc(-c4ccccn4)c1c23 (configuration not stated) | > 100 µg/mL | > 100 µg/mL | 0%
> 100 µg/mL | COc1ccc(-c2ccc3cccc4c3c2C(=O)C(O)C4O)cc1 (configuration not stated) | > 100 µg/mL | > 100 µg/mL | –
> 100 µg/mL | N#Cc1ccc2cccc3c2c1C(=O)C=C3 | 3.73 µg/mL (≈ 18.2 µM) | 1.02 µg/mL (≈ 4.97 µM) | 44%
11.4 µg/mL (≈ 39.8 µM) | COc1ccc(-c2ccc3cccc4c3c2C=CC4=O)cc1 | 4.43 µg/mL (≈ 15.5 µM) | > 100 µg/mL | 17%
49.8 µg/mL (≈ 175 µM) | Cc1cccc(C)c1-c1ccc2cccc3c2c1C(=O)C=C3 | 42.8 µg/mL (≈ 151 µM) | 27.8 µg/mL (≈ 97.8 µM) | 1%
> 100 µg/mL | O=C1C(O)=Cc2c(-c3ccccc3)ccc3cccc1c23 | > 100 µg/mL | > 100 µg/mL | 19%
> 100 µg/mL | COc1ccc(C2=CC(=O)c3cccc4cccc2c34)cc1 | > 100 µg/mL | > 100 µg/mL | 2%
> 100 µg/mL | O=C1C(O)=Cc2c(-c3ccc(O)cc3)ccc3cccc1c23 | > 100 µg/mL | > 100 µg/mL | 12%
> 100 µg/mL | O=C1C=Cc2cccc3ccc(-c4ccccn4)c1c23 | 53.2 µg/mL (≈ 207 µM) | > 100 µg/mL | 0%
> 100 µg/mL | COC1=Cc2cccc3ccc(-c4ccc(OC)cc4)c(c23)C1=O | > 100 µg/mL | > 100 µg/mL | 15%
